Measured values: ChEMBL document CHEMBL1150589, “New sesquiterpenoids from the root of Guatteria multivenia” (J Nat Prod, 2002)
Values after ≈ are worked out from the molar mass of the structure shown.

Tests used:
Cryptococcus neoformans = test: Antimicrobial activity against Cryptococcus neoformans; assay type: functional, organism-based
How it was run: (§1)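 Antimicrobial assay run per an earlier method. Both IC50 and MIC were reported in µg/mL. Amphotericin B was the positive control for C. albicans and C. neoformans.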

Candida albicans = test: Antimicrobial activity against Candida albicans; assay type: functional, organism-based; how it was run: as §1
[1] = Inhibition of Candida albicans secreted aspartic protease
How it was run: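 SAP inhibition assay run per an earlier method, with IC50 reported in µg/mL. Pepstatin A was the positive control.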

Staphylococcus aureus [2] = test: Antimicrobial activity against Staphylococcus aureus; assay type: functional, organism-based; how it was run: as §1
Staphylococcus aureus [3] = test: Antimicrobial activity against methicillin-resistant Staphylococcus aureus; assay type: functional, organism-based

C[C@@H]1[C@H](O)[C@@H](C)/C=C/C=C/C=C/C=C/C=C/C=C/C=C/[C@H](O[C@@H]2O[C@H](C)[C@@H](O)[C@H](N)[C@@H]2O)C[C@@H]2O[C@](O)(C[C@@H](O)C[C@@H](O)[C@H](O)CC[C@@H](O)C[C@@H](O)CC(=O)O[C@H]1C)C[C@H](O)[C@H]2C(=O)O [AMPHOTERICIN B] showed an IC50 (Cryptococcus neoformans) of 0.3 µg/mL (≈ 0.325 µM), an MIC (Cryptococcus neoformans) of 0.63 µg/mL (≈ 0.682 µM) and an IC50 (Candida albicans) of 0.06 µg/mL (≈ 0.0649 µM).

With COc1ccc2c(c1)C(=O)c1nccc3cc4c(c-2c13)OCO4 [ATHEROSPERMIDINE] the IC50 [1] was 45 µg/mL (≈ 147 µM).

In the case of O=C(O)c1cn(C2CC2)c2cc(N3CCNCC3)c(F)cc2c1=O [CIPROFLOXACIN], the IC50 (Staphylococcus aureus [2]) is reported as 0.07 µg/mL (≈ 0.211 µM), the MIC (Staphylococcus aureus [2]) is reported as 0.39 µg/mL (≈ 1.18 µM) and the MIC (Staphylococcus aureus [3]) is reported as 3.13 µg/mL (≈ 9.45 µM).

Work on O=C1c2ccccc2-c2c3c(cc4ccnc1c24)OCO3 [LIRIODENINE] yielded an IC50 (Staphylococcus aureus [2]) of 2 µg/mL (≈ 7.27 µM), an MIC (Staphylococcus aureus [2]) of 3.13 µg/mL (≈ 11.4 µM) and an IC50 (Cryptococcus neoformans) of 2 µg/mL (≈ 7.27 µM). For the same compound, the MIC (Cryptococcus neoformans) was 12.5 µg/mL (≈ 45.4 µM), the IC50 (Candida albicans) was 3.5 µg/mL (≈ 12.7 µM) and the MIC (Candida albicans) was 6.25 µg/mL (≈ 22.7 µM). The IC50 (Staphylococcus aureus [3]) was 2 µg/mL (≈ 7.27 µM) and the MIC (Staphylococcus aureus [3]) was 3.13 µg/mL (≈ 11.4 µM).

Compound CC(C)CC(=O)N[C@H](C(=O)N[C@H](C(=O)N[C@@H](CC(C)C)[C@@H](O)CC(=O)N[C@@H](C)C(=O)N[C@@H](CC(C)C)[C@@H](O)CC(=O)O)C(C)C)C(C)C [PEPSTATIN] has an IC50 [1] of 0.006 µg/mL (≈ 0.00875 µM).
